From ChEMBL document CHEMBL1158349, “Synthesis and antimicrobial evaluation of 1-(benzofuran-2-yl)-4-nitro-3-arylbutan-1-ones and 3-(benzofuran-2-yl)-4,5-dihydro-5-aryl-1-[4-(aryl)-1,3-thiazol-2-yl]-1H-pyrazoles” (2009)

Assays:
Type in all cases: functional
Details in all cases: read-out: DIZ
Escherichia coli = test: Antibacterial activity against Escherichia coli at 100 ug after 24 hrs by agar disc-diffusion method
Procedure, shortened: (§1)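 Agar disc-diffusion on nutrient agar. Sterile 6 mm filter-paper discs moistened with the test compound in DMSO were placed on plates seeded separately with each bacterium. Amoxicillin was the reference drug. Plates were incubated at 37 °C, and the growth-inhibition zone diameter was measured after 24 h.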

Aspergillus niger = test: Antifungal activity against Aspergillus niger at 100 ug after 48 hrs by agar disc-diffusion method
Procedure, shortened: (§2)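 Disc diffusion on nutrient agar. Plates were inoculated separately with each fungus, then 6 mm paper discs wetted with the compound solution in DMSO were applied. Fluconazole was the reference drug. Plates were incubated at 37 °C, and inhibition-zone diameters were read after 48 h.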

Bacillus subtilis = test: Antibacterial activity against Bacillus subtilis at 100 ug after 24 hrs by agar disc-diffusion method; procedure, shortened: as §1
Staphylococcus aureus = test: Antibacterial activity against Staphylococcus aureus at 100 ug after 24 hrs by agar disc-diffusion method; procedure, shortened: as §1
Candida albicans = test: Antifungal activity against Candida albicans at 100 ug after 48 hrs by agar disc-diffusion method; procedure, shortened: as §2

SMILES	zone of inhibition at 100 µg/disc (Escherichia coli)	zone of inhibition at 100 µg/disc (Aspergillus niger)	zone of inhibition at 100 µg/disc (Bacillus subtilis)	zone of inhibition at 100 µg/disc (Staphylococcus aureus)	zone of inhibition at 100 µg/disc (Candida albicans)
COc1ccc(C(CC(=O)c2cc3ccccc3o2)C[N+](=O)[O-])cc1 (stereo not given)	12 mm	0 mm	0 mm	0 mm	25 mm
NC(=S)N1N=C(c2cc3ccccc3o2)CC1c1ccc(Cl)cc1 (stereo not given)	15 mm	15 mm	12 mm	0 mm	0 mm
O=C(CC(C[N+](=O)[O-])c1ccccc1)c1cc2ccccc2o1 (stereo not given)	12 mm	0 mm	0 mm	0 mm	30 mm
c1ccc(-c2csc(N3N=C(c4cc5ccccc5o4)CC3c3ccccc3)n2)cc1 (stereo not given)	25 mm	0 mm	0 mm	17 mm	0 mm
Clc1ccc(C2CC(c3cc4ccccc4o3)=NN2c2nc(-c3ccccc3)cs2)cc1 (stereo not given)	12 mm	15 mm	0 mm	0 mm	25 mm
O=C(CC(C[N+](=O)[O-])c1ccc(Cl)cc1)c1cc2ccccc2o1 (stereo not given)	12 mm	15 mm	0 mm	0 mm	20 mm
Brc1ccc(-c2csc(N3N=C(c4cc5ccccc5o4)CC3c3ccccc3)n2)cc1 (stereo not given)	0 mm	0 mm	0 mm	0 mm	0 mm
NC(=S)N1N=C(c2cc3ccccc3o2)CC1c1ccccc1 (stereo not given)	0 mm	0 mm	0 mm	0 mm	5 mm
Clc1ccc(C2CC(c3cc4ccccc4o3)=NN2c2nc(-c3ccc(Br)cc3)cs2)cc1 (stereo not given)	0 mm	0 mm	0 mm	0 mm	25 mm
CC1(C)S[C@@H]2[C@H](NC(=O)[C@H](N)c3ccc(O)cc3)C(=O)N2[C@H]1C(=O)O [AMOXICILLIN]	20 mm	–	20 mm	20 mm	–
OC(Cn1cncn1)(Cn1cncn1)c1ccc(F)cc1F [FLUCONAZOLE]	–	20 mm	–	–	20 mm
